Source: PubChem (The Scripps Research Institute Molecular Screening Center)
Hits are enriched below; roughly 1.8% of the tested compounds scored in any of these assays.
HTRA1 inhibitor: HTRA1 (human) protease inhibition; Q92743; recombinant HTRA1, FP-rhodamine activity-based probe, fluorescence polarization; inhibition, % at 5.96 µM; 340,000 compounds, 0.5% hits; AID 504803; in the data active = inhibition above about 36%;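 also: 0% = enzyme with DMSO and 100% = wells lacking enzyme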
DDE Tn6 FP inh: disrupts Tn6 cyclic peptide binding to fibrin D-Dimer-E complex. 370,000 compounds, 0.21% hits. inhibition, % at 8.3 µM. P02675. Fibrin DD(E) TRITC-Tn6 fluorescence polarization displacement;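 active = inhibition above a per-campaign cutoff: mean of compounds within control limits plus 3 SD, cut at about 15% in these data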;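 also: 0% = median of all compound wells on the plate and 100% = blocking peptide control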
Target sequence (P02675 whole entry, looked up): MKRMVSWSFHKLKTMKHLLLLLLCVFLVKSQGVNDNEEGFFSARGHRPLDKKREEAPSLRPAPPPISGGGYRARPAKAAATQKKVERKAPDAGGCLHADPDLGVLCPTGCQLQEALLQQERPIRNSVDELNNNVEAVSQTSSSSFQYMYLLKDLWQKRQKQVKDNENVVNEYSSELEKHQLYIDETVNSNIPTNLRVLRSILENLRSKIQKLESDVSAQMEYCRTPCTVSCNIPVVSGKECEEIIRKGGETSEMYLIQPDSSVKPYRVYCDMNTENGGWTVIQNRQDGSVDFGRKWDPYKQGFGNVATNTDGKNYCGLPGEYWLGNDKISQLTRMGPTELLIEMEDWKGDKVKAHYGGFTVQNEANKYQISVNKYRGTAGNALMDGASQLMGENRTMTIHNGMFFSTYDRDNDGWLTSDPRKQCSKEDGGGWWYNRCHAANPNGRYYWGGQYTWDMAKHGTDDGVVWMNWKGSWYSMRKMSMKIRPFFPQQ
TCR CD3 inh: blocks the human TCR-CD3 interaction. TAMRA-labeled TCR probe fluorescence, biochemical. inhibition, % at 9.4 µM. AID 651800. 360,000 compounds, 0.37% hits; in the data active = inhibition above about 19%;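 also: recombinant mutant TCR 2C K166C tagged with TAMRA read by polarization; 0% = receptor in buffer alone and 100% = receptor with positive control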
SIAE inh: inhibitors of human sialic acid acetylesterase SIAE. SIAE FP-Rh probe binding, fluorescence polarization. inhibition, % at 9.66 µM. Q9HAT2. 370,000 compounds, 0.69% hits;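 active = inhibition above a cutoff: mean of compounds within the control limits plus 3 SD of those, cut at about 17% in these data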;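 also: 0% = plate median of compound wells and 100% = probe without SIAE protein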
mABHD4 FP: inhibitors of mouse ABHD4 | Q8VD66 | purified mABHD4, FP-Rh probe fluorescence polarization | inhibition, % at 8.92 µM | 370,000 compounds, 0.54% hits;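 active = inhibition exceeding the mean over every tested compound plus 3 SD, cut at about 30% in these data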;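 also: 0% = plate median of compound wells and 100% = S159A mutant with DMSO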
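System: mouse ABHD4 enzyme, wild type / Medium: HEPES pH 7.0, NaCl, Pluronic buffer / Reagent: FP-Rh activity-based fluorescent probe / Control set: S159A mutant high control, sample median low control / Detection: fluorescence polarization with parallel and perpendicular emission, 525/598 nm / Schedule: 45 min + 60 min at 25 °C / Compound dosing: 8.92 µM, single dose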
DDE Tn7 FP inh: inhibitors of Tn7 peptide binding to human fibrin DD(E). AID 720508. 370,000 compounds, 0.13% hits. FP displacement of FITC-Tn7 peptide from fibrin DD(E); 0% = median of compound wells per plate. inhibition, % at 8.3 µM. P02675;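 active = inhibition above the mean of compounds falling within the control limits plus 3 SD of them, cut at about 14% in these data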;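 also: 0% = plate median of compound wells and 100% = 10 µM Aha-Tn7 peptide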
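system = human fibrin DD(E) protein | quantity = DD(E) 2 µM final | medium = Tris/NaCl/CaCl2 buffer, pH 7.8 | also added = labelled Tn7 tracer, 0.1 µM | compound dosing = single point at 8.3 µM | timing = compound with protein 10 min, then 3 h after probe, room temperature | signal = FP measurement | benchmarks = Aha-Tn7 high control | repeats = one replicate per compound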
mABHD4 conf: ABHD4 (mouse) inhibition, FP confirmation | AID 720658 | purified mABHD4, FP-Rh probe fluorescence polarization | 1,800 compounds, 55% hits | inhibition, % at 8.92 µM | shares compounds with mABHD4 FP;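 active = mean inhibition across replicates above the hit cutoff set in the primary screen, cut at about 30% in these data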;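 also: 0% = wild-type ABHD4 with DMSO and 100% = catalytically dead S159A mutant with DMSO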
Starred values were filed as active, the others as inactive; . = no result given.

SMILES	HTRA1 inhibitor	DDE Tn6 FP inh	TCR CD3 inh	SIAE inh	mABHD4 FP	DDE Tn7 FP inh	mABHD4 conf
O=[N+]([O-])c1cc(Cl)cc(/C=N\Nc2ccccn2)c1O	31	4	0	16	21	3	.
CCN(c1ccccc1)S(=O)(=O)c1cc(C(=O)OC2CCOC2=O)ccc1C (stereo not drawn)	3	1	-1	5	31*	-7	23
CCc1ccc2[nH]c(O)c(N=NC3=NC(=O)CS3)c2c1	11	-2	0	-1	31*	4	41*
Cc1cc(Nc2cccc(C(F)(F)F)c2)cc(=O)n1-c1cccc(C(F)(F)F)c1	.	4	-3	-2	4	4	.
O=C(OC12CCCN(C1)/C(=C/c1ccccc1)C2)c1ccc(F)cc1 (stereo not drawn)	.	1	.	0	-5	-6	.
COc1ccccc1C(=O)NCCC(=O)NC1CCCCCC1	4	2	-9	-3	4	3	.
CC(=O)c1ccc(N=Nc2ccc(C)cc2)cc1	12	-1	2	1	2	2	.
CCN(C)C(=O)CNc1nnnn1-c1ccccc1	.	-10	.	7	0	-2	.
Nc1nc2c(ncn2[C@@H]2O[C@H](C(=O)N[C@H](Cc3ccccc3)C(=O)NCc3ccccc3)[C@@H](O)[C@H]2O)c(=O)[nH]1	.	1	0	5	2	-5	.
CCCCn1c(N)c(N(CCOC)C(=O)C2CCN(C(=O)c3ccc(F)cc3)CC2)c(=O)[nH]c1=O	-2	-6	1	9	31*	-3	4
CCc1ccc2c(c1)/C(=C/C(=O)c1cccs1)C(=O)N2	-7	-5	6	11	37*	3	56*
S=c1[nH]nc(-c2ccc(Cl)cc2)n1/N=C/C=C/c1ccco1	.	0	0	10	31*	2	-2
CC1CN(C(=O)Cn2c(=O)oc3ccccc32)CC(C)O1 (stereo not drawn)	-1	4	1	4	1	-1	.
Nc1ccc2nc(-c3ccccc3)[nH]c2c1	2	-6	1	8	32*	-3	6
CCOc1cc(N2CCOCC2)c(OCC)cc1NC(=O)CN1CCc2ccccc2C1	5	1	-3	6	31*	2	15
Cc1nn(-c2ccccc2)c(Cl)c1/C=N/Nc1ccc(S(=O)(=O)Nc2ccccc2C(=O)O)cc1[N+](=O)[O-]	6	-10	0	18*	42*	1	62*
CCOc1ccccc1C1C(C#N)=C(N)Oc2cc(N)ccc21 (stereo not drawn)	9	3	-2	4	31*	-9	-1
CCOc1ccc(CCNC(=O)CS(=O)Cc2nc(-c3ccc(C)cc3)oc2C)cc1 (stereo not drawn)	1	7	2	-2	30*	3	-14
O=C(O)c1ccc2c(c1)C(=O)/C(=C\c1ccco1)C2=O	10	10	3	-6	30*	-6	28
COc1ccc2c(c1)Sc1ccc(Cl)cc1N2	.	2	.	2	34*	-5	34*
Nc1[nH]c(C(=O)c2ccccc2)c(-c2cccc(C(F)(F)F)c2)c1C(=O)NCCc1c[nH]c2ccccc12	.	-11	-2	13	31*	4	3
CCOc1ccccc1N1CN(C2CCCCC2)CNC1=S	.	-7	-6	5	70*	-7	1
CCC(c1nc2ccccc2[nH]1)n1c(-c2ccc3cc[nH]c3c2)nc2ccccc21 (stereo not drawn)	.	-2	1	-6	-28	5	.
O=C(O)C1CCCCC1C(=O)Nc1ccc(S(=O)(=O)N2CCOCC2)cc1 (stereo not drawn)	5	4	-1	9	-3	3	.
Cc1cn([C@H]2C[C@H](O)[C@@H](CNCc3cccn3-c3nccs3)O2)c(=O)[nH]c1=O	6	-5	-1	4	2	-1	.
SMILES	HTRA1 inhibitor	DDE Tn6 FP inh	TCR CD3 inh	SIAE inh	mABHD4 FP	DDE Tn7 FP inh	mABHD4 conf
O=C(N1CCCC1)n1ncc(-c2ccc(-c3ccccc3)cc2)n1	.	8	.	-7	47*	11	42*
COc1ccc(-n2ccn(CC(=O)Nc3ccccc3OC)c(=O)c2=O)cc1	3	3	-1	2	6	-6	.
CCCCCN(C(=O)CCC(=O)OC(C)C(=O)Nc1ccccc1C)c1c(N)n(CCCC)c(=O)[nH]c1=O (stereo not drawn)	1	-7	5	-3	-1	7	.
O=C(Nc1ccc([N+](=O)[O-])cc1)c1cc(Cl)sc1Cl	-11	-3	-1	1	-1	4	.
O=C(O)CSc1nnc(NC(=O)c2ccc3c(c2)OCO3)s1	6	6	2	0	2	6	.
F[B-](F)(F)COCc1ccccc1Br	0	-2	4	-2	80*	0	70*
Cc1ccc(NC(=O)c2ncn(CCCNCC3CCCCC3)n2)cc1C	-4	0	2	-2	2	-9	.
CCc1nnc(NC(=O)c2ccc3c(=O)n4c(nc3c2)CCC4)s1	-4	3	-4	0	-5	-4	.
O=C(CN1C(=O)/C(=C2\SC(=S)N(CCS(=O)(=O)O)C2=O)c2ccccc21)Nc1cccc(Br)c1	-39	-5	9	-3	67*	9	83*
COc1ccccc1C(=O)OCC(=O)c1ccc(CNC(C)=O)s1	7	-8	0	-1	-2	0	.
COC(=O)C(=O)C1CCc2c(Cl)cc(OC)c(OC)c2C1=O (stereo not drawn)	12	2	-5	14	52*	-2	12
Nc1cccc(Nc2ccccc2)c1	15	5	4	6	-3	2	.
CN(CC(=O)Nc1cccc(F)c1)C(=O)c1ccccc1CCc1ccccc1	-37	-3	2	4	36*	-4	-20
CC(C)(C)C(=O)Nc1c2c(nn1-c1cccc(Cl)c1)CS(=O)(=O)C2	6	3	2	-11	4	-5	.
CC(C)CC(=O)Nc1ccc(C(=O)COC(=O)C2=COCCO2)cc1	-6	-1	-3	12	95*	-3	5
COc1ccc(CCNC(=O)CCCc2ccccc2)cc1OC	1	5	10	3	3	3	.
CNc1sc(C(=O)c2ccc(F)cc2)c(N)c1-c1nc2ccccc2s1	19	-5	5	-3	32*	-6	68*
O=C(O)C1Nc2c(O)cccc2C2C=CCC12 (stereo not drawn)	50*	8	72*	64*	44*	4	47*
O=C1SC(SCc2ccccc2)=N/C1=C\c1ccco1	-5	9	9	7	30*	8	4
